Data taken from ChEMBL document CHEMBL1148950, “Indole glucoalkaloids from Chimarrhis turbinata and their evaluation as antioxidant agents and acetylcholinesterase inhibitors” (J Nat Prod, 2004).
Calls of active or inactive are those of the source. The rule behind the calls is not given here.

Columns and labels:
[1] = test system: Radical scavenging activity; assay: Antioxidant activity assessed as DPPH radical scavenging activity; format: functional
Summary of the method: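 Radical scavenging against DPPH with rutin as the reference standard. The value is the concentration in µM needed to scavenge 50% of DPPH free radicals.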

[2] = biological target: Acetylcholinesterase (Homo sapiens) (UniProt P22303); assay: Inhibition of acetylcholinesterase at 1.0 uM by TLC screening assay
[3] = biological target: Acetylcholinesterase (Homo sapiens) (UniProt P22303); assay: Inhibition of acetylcholinesterase at 0.1 uM by TLC screening assay
Summary of the method: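 TLC bioautography on silica gel. Samples in MeOH or MeOH-CH2Cl2 at 0.1 and 1.0 mM were spotted (2 µL), with physostigmine and galanthamine references at 0.1 and 0.01 µM. The plate was sprayed to saturation with 1:1 1 mM DTNB/[…] iodide in buffer, dried 5 min, then sprayed with 3 U/mL AChE. White spots on a yellow background were scored as inhibition.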

[4] = biological target: T1, Acetylcholinesterase (Rattus norvegicus, UniProt P37136); assay: Inhibition of rat brain acetylcholinesterase by colorimetric method
T1 sequence (P37136 whole entry): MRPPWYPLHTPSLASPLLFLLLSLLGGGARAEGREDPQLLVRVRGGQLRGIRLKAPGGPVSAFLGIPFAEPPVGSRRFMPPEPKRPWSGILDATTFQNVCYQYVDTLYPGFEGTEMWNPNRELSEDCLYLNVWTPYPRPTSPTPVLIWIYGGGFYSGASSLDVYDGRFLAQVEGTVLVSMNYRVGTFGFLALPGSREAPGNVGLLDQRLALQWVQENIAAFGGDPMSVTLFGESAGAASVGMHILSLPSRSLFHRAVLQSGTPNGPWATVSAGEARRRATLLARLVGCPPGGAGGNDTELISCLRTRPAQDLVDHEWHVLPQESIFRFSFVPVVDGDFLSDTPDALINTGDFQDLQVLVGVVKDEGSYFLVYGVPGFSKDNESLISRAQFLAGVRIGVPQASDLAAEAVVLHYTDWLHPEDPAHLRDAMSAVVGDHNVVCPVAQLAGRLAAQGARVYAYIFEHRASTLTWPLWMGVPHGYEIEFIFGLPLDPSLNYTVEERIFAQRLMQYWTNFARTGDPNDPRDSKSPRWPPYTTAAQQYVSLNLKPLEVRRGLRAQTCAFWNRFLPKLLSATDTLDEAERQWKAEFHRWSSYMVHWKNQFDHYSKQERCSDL

Chain of Acetylcholinesterase (Homo sapiens) (P22303 whole entry): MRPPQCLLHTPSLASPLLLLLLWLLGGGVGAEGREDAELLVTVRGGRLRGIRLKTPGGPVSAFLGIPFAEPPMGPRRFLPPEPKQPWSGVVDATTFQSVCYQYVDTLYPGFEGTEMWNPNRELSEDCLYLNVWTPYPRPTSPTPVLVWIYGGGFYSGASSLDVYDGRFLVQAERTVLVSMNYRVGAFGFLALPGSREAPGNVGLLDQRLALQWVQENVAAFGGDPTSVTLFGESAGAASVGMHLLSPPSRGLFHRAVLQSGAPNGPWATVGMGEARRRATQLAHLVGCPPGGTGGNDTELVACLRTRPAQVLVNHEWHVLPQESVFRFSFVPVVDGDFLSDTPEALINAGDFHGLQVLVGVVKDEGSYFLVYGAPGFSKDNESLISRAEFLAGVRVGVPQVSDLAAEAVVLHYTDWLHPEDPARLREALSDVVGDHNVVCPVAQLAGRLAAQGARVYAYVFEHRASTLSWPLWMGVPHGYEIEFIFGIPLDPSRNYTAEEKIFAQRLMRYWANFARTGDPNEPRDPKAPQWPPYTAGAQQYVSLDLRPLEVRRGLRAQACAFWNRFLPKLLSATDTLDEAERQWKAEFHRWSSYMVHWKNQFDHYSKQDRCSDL

Question: Which IC50 [1] does the source give for `C=CC1C(CC2=NCCc3c2[nH]c2ccccc32)C(C(=O)OC)=CO[C@H]1O[C@@H]1O[C@H](CO)[C@@H](O)[C@H](O)[C@H]1O` (stereo partly drawn) here?
Answer: The IC50 was 55.1 µM.

Question: How did the IC50 [1] turn out when `C=CC1C(C[C@@H]2NC(C(=O)O)Cc3c2[nH]c2ccccc32)C(C(=O)OC)=CO[C@H]1O[C@@H]1O[C@H](CO)[C@@H](O)[C@H](O)[C@H]1O` (stereo partly drawn) was run?
Answer: The IC50 was 47.1 µM.

Question: How did the IC50 [1] turn out when `C=CC1C(CC2=NCCc3c2[nH]c2ccccc32)C(C(=O)O)=CO[C@H]1O[C@@H]1O[C@H](CO)[C@@H](O)[C@H](O)[C@H]1O` (stereo partly drawn) was run?
Answer: Its IC50 is 52.3 µM.

Question: Which IC50 [1] does the source give for `C=CC1C(Cc2nc(C(=O)O)cc3c2[nH]c2ccc(O)cc23)C(C(=O)OC)=CO[C@H]1O[C@@H]1O[C@H](CO)[C@@H](O)[C@H](O)[C@H]1O` (stereo partly drawn) [CORDIFOLINE] here?
Answer: The IC50 was 18.3 µM.

Question: Which results are given for `C=C[C@H]1[C@H](O[C@H]2O[C@H](CO)[C@@H](O)[C@H](O)[C@H]2O)OC=C(C(=O)OC)[C@H]1Cc1nc(C(=O)O)cc2c1[nH]c1ccccc12` [DESOXYCORDIFOLINE]?
Answer: IC50 [1]: 49.9 µM; Activity [2]: Active

Question: With `Cc1nc(C(=O)O)cc2c1[nH]c1ccccc12` [HARMAN-3-CARBOXYLIC ACID] as the molecule, how does the IC50 [1] read?
Answer: Its IC50 is 45.5 µM.

Question: Which IC50 [1] does the source give for `C[C@@H]1O[C@@H](OC[C@H]2O[C@@H](Oc3c(-c4ccc(O)c(O)c4)oc4cc(O)cc(O)c4c3=O)[C@H](O)[C@@H](O)[C@@H]2O)[C@H](O)[C@H](O)[C@H]1O` [RUTIN] here?
Answer: The IC50 was 12.3 µM.

Question: With `C=C[C@H]1[C@H](O[C@@H]2O[C@H](CO)[C@@H](O)[C@H](O)[C@H]2O)OC=C(C(=O)OC)[C@H]1C[C@@H]1NCCc2c1[nH]c1ccccc21` [STRICTOSIDINE] as the molecule, how does the IC50 [1] read?
Answer: Its IC50 is 56 µM.

Question: `C=CC1C(C[C@@H]2NCCc3c2[nH]c2ccccc32)C(C(=O)O)=CO[C@H]1O[C@@H]1O[C@H](CO)[C@@H](O)[C@H](O)[C@H]1O` (stereo partly drawn) [STRICTOSIDINIC ACID] was tested. Which IC50 [1] did it give?
Answer: The IC50 was 49.7 µM.

Question: What does the source list for `C=C[C@H]1[C@@H](/C(=C/O)C(=O)OC)C[C@H]2c3[nH]c4ccccc4c3CCN2[C@H]1O[C@H]1O[C@@H](CO)[C@H](O)[C@@H](O)[C@@H]1O` [TURBINATINE]?
Answer: Activity [3]: Active; IC50 [1]: 50.9 µM; IC50 [4]: 1.86 µM
